XBP1 UPR activ: adaptive UPR (XBP1) activation. hit rate 0.33% among 330,000. activation, % at 20 µM. CHO-XBP1 luciferase reporter, IRE1-XBP1 UPR activation, luminescence; percent of tunicamycin response, DMSO as zero. AID 463104;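 active = versus positive control, 20 µM dose yields 30% or more activation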;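 note: 100% = tunicamycin at 10 µg/mL and 0% = DMSO only wells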
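Material: CHO cell line with stable XBP1 luciferase reporter; buffer or medium: F12 medium containing 10% fetal bovine serum; compound: single point, 20 µM final compound, 1% DMSO; incubation: 6 h treatment, 37 °C; measured by: glow luminescence from Steady-Glo reagent; evaluation: activation, % of tunicamycin; control set: tunicamycin high, DMSO low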
CHOP inh: CHOP inhibition in unfolded protein response | CHO-K1 CHOP-promoter luciferase, tunicamycin-induced, 15-18 h | inhibition, % at 10 µM | hit rate 3.8% among 220,000 | AID 2732;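 active = compounds that reduced the stress-induced luciferase reporter signal by more than about 70% of percent inhibition, limit read from the data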;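 note: 0% = tunicamycin plus vehicle and 100% = wells without tunicamycin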
UPR CHOP act: activators of apoptotic arm of unfolded protein response (CHOP); activation, % at 10 µM; CHO-CHOP luciferase reporter, UPR activation, luminescence; percent of tunicamycin response over DMSO baseline; AID 449763; hit rate 0.34% among 330,000;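 active = at 10 µM dose, activation of 40% or more, normalized to positive control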;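 note: 100% = tunicamycin at 10 µg/mL and 0% = DMSO alone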
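System: CHO CHOP reporter cells. Amount: 500 cells per well. Buffer or medium: F12 medium, 10% FBS. Compound dosing: one dose, 10 µM in 0.5% DMSO. Incubation: 6 h compound exposure at 37 °C after overnight seeding. Technique: Steady-Glo luciferase luminescence. Benchmarks: tunicamycin and DMSO controls.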
FXN GAA850 act: activators of GAA850 frataxin (FXN) promoter; HEK293 lucGAA850 FXN promoter luciferase reporter, 24 h; percent of 10 µM SAHA response; activation, % at 6 µM; hit rate 0.56% among 360,000;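 active = activation above the average of all compounds screened plus 3 SD, cutoff fixed separately per campaign, cut at about 7.5% in these data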;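 note: 0% = DMSO wells and 100% = 10 µM SAHA wells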
CHOP UPR conf: confirmation of apoptotic unfolded protein response (CHOP) activators; shares compounds with UPR CHOP act; CHO-CHOP cells, CHOP-luciferase reporter luminescence; percent of tunicamycin response, DMSO as zero; activation, % at 10 µM; hit rate 64% among 1,000; in the data active = activation above about 33%;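 note: 0% = DMSO wells and 100% = tunicamycin 10 µg/mL wells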
XBP1 UPR conf: confirmation of adaptive unfolded protein response (XBP1) activators | hit rate 63% among 1,000 | shares compounds with XBP1 UPR activ | activation, % at 20 µM | CHO-XBP1 IRE1-XBP1 luciferase reporter, luminescence | AID 485299;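 active = reporter signal at least 30% of the positive control's activation in two or more of four replicate wells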;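 note: plate controls were DMSO negative control for no effect and tunicamycin 10 µg/mL positive control for full effect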
GAA30 counter: counter-screen for GAA850 frataxin promoter activators: GAA30 promoter activation; shares compounds with FXN GAA850 act; HEK293 lucGAA30 FXN promoter luciferase, 24 h; DMSO = 0%, 5 µM ipriflavone = 100%; activation, % at 6 µM; hit rate 66% among 1,900; AID 588350;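 active = mean activation above the mean of solvent-only control wells plus 3 SD, cut at about 22% in these data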;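 note: counterscreen of GAA850 promoter hits where activity marks nonselective or luminescence artifacts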
FXN GAA850 conf: GAA850 FXN promoter activation confirmation | hit rate 86% among 1,900 | activation, % at 6 µM | HEK293 lucGAA850 FXN promoter luciferase reporter, 24 h; 100% = activation by SAHA | shares compounds with FXN GAA850 act;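 active = mean activation above a set limit taken from the primary screen, cut at about 8% in these data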;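 note: 0% = DMSO wells and 100% = 10 µM SAHA wells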
The depositor's hits bear a star; . = no result given; ! = not confirmed by another sample. The sample as a whole holds a higher share of hits than the screen did.

SMILES | XBP1 UPR activ | CHOP inh | UPR CHOP act | FXN GAA850 act | others
COc1ccc(-n2c(/C=C/c3ccc(O)c(OC)c3)nc3ccccc3c2=O)cc1 | 2 | . | 4 | -1
CC(C)c1ccc(N2C(=O)NC(=O)/C(=C\C=C\c3ccco3)C2=O)cc1 | -5 | 104* | 250* | . | CHOP UPR conf=254*
Cc1c(C(=O)c2cccc3ccccc23)c2cccc3c2n1[C@H](CN1CCOCC1)CO3 | 29 | -95 | 58* | 0 | CHOP UPR conf=40*
COc1cc(/C=C/[N+](=O)[O-])ccc1O | -3 | 63 | 189* | 4 | CHOP UPR conf=54*
Cc1cccc(-n2c(O)c(C=Nc3ccc(Br)cn3)c(=O)[nH]c2=O)c1 | -2 | 10 | 1 | 2
CN1C(=O)/C(=C/c2cccn2-c2ccc3ccccc3c2)C(=O)NC1=S | 116* | 53 | 145* | 1 | CHOP UPR conf=151*;XBP1 UPR conf=-6
CC(=NNC(=S)N1CC2CCC(CC2)C1)c1nccs1 | . | . | . | 12* | GAA30 counter=-66;FXN GAA850 conf=4
NC(=O)CI | . | -11 | . | .
CN1C(=O)CCS(=O)(=O)C1c1ccc(Cl)cc1 (stereo not drawn) | . | -3 | . | .
CCn1cnc2c(Nc3cccc(Cl)c3)nc(N[C@@H]3CCCC[C@@H]3N)nc21 | . | -5 | . | .
Cc1ccccc1CN1Cc2cnnn2-c2ccccc2C1C#N (stereo not drawn) | . | . | . | 0
CCN(CC)c1ccc(N=Cc2c(O)n(Cc3ccccc3)c(=O)[nH]c2=O)cc1 | 31* | 96*! | 8 | -1 | XBP1 UPR conf=35*!
NC(Cc1ccc(F)cc1)c1csc(Nc2ccccn2)n1 (stereo not drawn) | . | . | . | 2
Cc1[nH]c2ccc(OC(F)(F)F)cc2c1CCNCc1ccc(Cl)cc1 | 17 | . | 2 | 13* | GAA30 counter=10;FXN GAA850 conf=8.9*
COc1cc2c(c(OC)c1OC)-c1ccc(SC)c(=O)cc1C(NC(C)=O)CC2 (stereo not drawn) | . | . | . | -3
CCCC1(CCC)C(=O)NC(=Nc2ccccc2)NC1=O | 5 | 14 | 1 | 0
COc1ccc2c3c1O[C@H]1C(=O)CC[C@@]4(O)C(C2)N(CC2CC2)CCC314 (stereo partly drawn) | . | 2 | . | .
O=C1CC2OCC=C3CN4CCC56c7ccccc7N1C5C2C3CC46O (stereo not drawn) | . | . | . | -3
CCCCn1c(NC(=O)c2ccco2)c(C(=O)OCC)c2nc3ccccc3nc21 | 40* | -51 | 47* | -3 | CHOP UPR conf=1;XBP1 UPR conf=-1
C[C@]12C[C@H](O)[C@@H](O)C[C@@H]1CC[C@@H]1[C@@H]2CC[C@]2(C)C(=O)CC[C@@H]12 | . | . | . | 2
Cc1ccc(-n2c(O)c(/C=N/c3ncc(Br)cc3Br)c(=O)[nH]c2=O)cc1 | 31* | 74* | 3 | 0 | XBP1 UPR conf=52*
CCN[C@@H](C)Cc1cccc(C(F)(F)F)c1 | -3 | . | 2 | 14* | GAA30 counter=12;FXN GAA850 conf=6
OC12ONC(c3ccccn3)C1N1CCC2CC1 (stereo not drawn) | 1 | -20 | 1 | 18* | GAA30 counter=34*;FXN GAA850 conf=16*
COc1ccc2c(c1)C13CCCCC1C(C2)N(C)CC3 (stereo not drawn) | . | -7 | . | .
Cc1ccc(-c2nc3ccc(Cl)cc3n2OC(=O)N(C)C)cc1 | -1 | -36 | 1 | 7.7* | GAA30 counter=109*;FXN GAA850 conf=41*
SMILES | XBP1 UPR activ | CHOP inh | UPR CHOP act | FXN GAA850 act | others
CCN(CC)c1ccc(/C=C/[N+](=O)[O-])cc1 | 112* | -78 | 14 | 0 | XBP1 UPR conf=76*
C=CCN1CC[C@]23c4c5ccc(O)c4O[C@@H]2/C(=N/N=C2\CC[C@@]4(O)C6Cc7ccc(O)c8c7[C@@]4(CCN6CC=C)[C@@H]2O8)CC[C@@]3(O)C1C5 | . | 8 | . | .
C[C@@H]1CN([C@@H](C)CO)C(=O)CCCn2cc(nn2)CO[C@H]1CN(C)C(=O)Oc1cccc2ccccc12 | . | . | . | -1
C/C1=C\[C@@H](C)C/C=C/[C@H]2[C@@H]3O[C@]3(C)[C@@H](C)[C@H]3[C@H](Cc4c[nH]c5ccccc45)NC(=O)[C@]32C(=O)/C=C/C(=O)[C@@H]1O | -8 | 105* | -9 | 8.8* | GAA30 counter=-16;FXN GAA850 conf=46*
CN(C)[C@@H]1C(=O)C(C(N)=O)=C(O)[C@@]2(O)C(=O)C3=C(O)c4c(O)ccc(Cl)c4[C@@](C)(O)[C@H]3C[C@@H]12 | . | . | . | 13* | GAA30 counter=41*;FXN GAA850 conf=15*
CN1C2CNC(=O)CC1C1CCC2C1 (stereo not drawn) | . | . | . | 0
Cc1cccc(N2C(=O)NC(=O)/C(=C\c3cnc(-c4ccccc4)nc3)C2=O)c1 | 0 | -8 | 1 | 4
COc1cc2nc(CN3CC=C(c4ccccc4)CC3)[nH]c(=O)c2cc1OC | -2 | . | -2 | 22* | GAA30 counter=77*;FXN GAA850 conf=61*

High-throughput results: PubChem, several laboratories
